# Marks after values point to notes of the source that are not given here.
# Experiments:
# BRAF wild-type melanoma = test: Tumour response in BRAF wild-type melanoma; type: in vivo, human; settings: three patients with BRAF wild-type melanoma
# Summary of the method: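 Patients had histologically confirmed incurable solid tumours, ECOG ≤1, and received accelerated dose titration from 12 mg daily on 21-day cycles until progression or intolerable toxicity. Response was assessed by RECIST 1.0. Baseline imaging was within 35 days. Restaging was at 9 weeks (escalation) or 6 weeks (expansion), then every 9 weeks.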
# tumour FDG uptake = test: FDG-PET imaging at baseline and Week 2; type: in vivo, human; settings: 35 mg QD–300 mg BID, Week 2
# Summary of the method: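 Pharmacodynamic FDG-PET imaging at baseline and on Day 15 of daily dabrafenib-class dosing. Patients were in the accelerated dose-titration cohorts, which started at 12 mg daily on 21-day cycles.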
# [1] = tested on: V600 BRAF-mutant melanoma with untreated brain metastases; test: RP2D expansion, brain lesion assessment by MRI and PFS; type: in vivo, human
# Summary of the method: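 Expansion cohort of patients with asymptomatic, untreated brain metastases ≥3 mm and no prior resection, stereotactic radiosurgery or whole-brain radiotherapy, given 150 mg BID. BRAF was centrally genotyped. Lesions were imaged by gadolinium-enhanced T1-weighted MRI, first at 6 weeks and then every 9 weeks. Sum of diameters of lesions ≥3 mm at baseline was expressed as % change from baseline. RECIST 1.0 applied. PFS by Kaplan–Meier.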
# [2] = tested on: non-V600E BRAF-mutant melanoma; test: Tumour response and PFS in melanoma with non-V600E BRAF mutations; type: in vivo, human
# Summary of the method: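 Melanoma patients with V600K or non-V600 or complex BRAF mutations, treated at all dose levels (titration from 12 mg daily, 21-day cycles). Response was assessed by RECIST 1.0 with restaging at 9 or 6 weeks, then every 9 weeks, and 95% exact CIs were given. PFS was estimated by Kaplan–Meier from first dose. Treatment duration ran from first dose to last dose or the 25 March 2011 data cut.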
# [3] = cited from earlier work; for Penetration of the blood-brain barrier: in vivo
# [4] = Phase I trial: safety and tolerability, adverse events; settings: in vivo
# [5] = tested on: BRAF-mutant metastatic melanoma; settings: cited from earlier work
# [6] = tested on: K601E BRAF-mutant cell line; settings: cited from earlier work
# [7] = among the eight patients who progressed
compound,measurement,setting,value
"CC(C)(C)c1nc(-c2cccc(NS(=O)(=O)c3c(F)cccc3F)c2F)c(-c2ccnc(N)n2)s1 [dabrafenib, Dabrafenib]",Responses,BRAF wild-type melanoma,no responses were observed
same,Patients with decrease in mean SUVmax of tumour FDG uptake vs baseline,tumour FDG uptake; 53 of 56 patients,95%
same,Median decrease in mean SUVmax of tumour FDG uptake,tumour FDG uptake; 56 patients,60%
same,Range of percentage change from baseline in mean SUVmax,tumour FDG uptake; 56 patients,−100% to 19
same,Patients achieving complete resolution of all brain lesions,[1]; RP2D,four of ten
same,Patients with decreasing size of extracranial metastases,[1]; among patients with responding brain lesions,all nine
same,Patients with site of progression in extracranial sites alone,[1]; [7],three
same,Patients with site of progression in the brain alone,[1]; [7],three
same,Survival at 5 months,[1]; n=10,All patients were alive at 5 months
same,Time at which the most durable responder met criteria for progressive disease,[1]; remains on study at 19 months,15 months
same,Patients who received treatment for at least 6 months,"[2]; V600K, all dose levels, nine patients",50%
same,Responses,[2]; three patients with non-V600 or complex BRAF mutations,no responses were observed
same,Penetration of the blood-brain barrier,[3],neither vemurafenib nor dabrafenib demonstrate penetration
same,Penetration of the intact blood–brain barrier by the parent drug,"[3]; preclinical, after single-dose administration, ref unpublished data",minimal penetration
same,Patients experiencing AEs higher than grade 2,[4]; human,24%
same,Patients requiring dose reductions,[4]; human,7%
same,Patients requiring dose reductions for fatigue,[4]; human,2%
same,Patients requiring dose reductions for neutropenia,[4]; human,1%
same,Patients requiring dose reductions for pyrexia,[4]; human,3%
same,Patients with arthralgia of grade 2 or higher,[4]; human,less than 5%
same,Patients with dose-limiting toxicities (DLTs),[4]; human,three of 20
same,Patients with pyrexia as a serious AE,[4]; human,4%
same,Patients with treatment-related actinic keratosis,[4]; human,10%
same,Patients with treatment-related fatigue grade 2 or higher,[4]; human,8%
same,Patients with treatment-related hyperkeratosis,[4]; human,26%
same,Patients with treatment-related hyperkeratotic lesions of grade 2 or above,[4]; human,3%
same,Patients with treatment-related pyrexia,[4]; human,20%
same,Patients with treatment-related pyrexia grade 2 or higher,[4]; human,6%
same,Range of onset of cutaneous SCC,[4]; human,9 to 217 days
same,Range of time to first pyrexia,[4]; human,1 to 532 days
same,"Treatment-related cutaneous squamous cell carcinoma, grade 2 or higher, Total",[4]; human,20 (11) ^* n (%)
same,"Treatment-related cutaneous squamous cell carcinoma, toxicity grade 2",[4]; human,0 n (%)
same,"Treatment-related cutaneous squamous cell carcinoma, toxicity grade 3",[4]; human,20 (11) n (%)
same,"Treatment-related fatigue, grade 2 or higher, Total",[4]; human,14 (8) n (%)
same,"Treatment-related fatigue, toxicity grade 2",[4]; human,12 (7) n (%)
same,"Treatment-related fatigue, toxicity grade 3",[4]; human,2 (1) n (%)
same,"Treatment-related pyrexia, grade 2 or higher, Total",[4]; human,(6) n (%)
same,"Treatment-related pyrexia, toxicity grade 2",[4]; human,10 (5) n (%)
same,"Treatment-related pyrexia, toxicity grade 3",[4]; human,1 (<1) n (%)
same,Non-cutaneous SCC,[4],not observed
same,Patients with keratoacanthoma,[4],three
same,Photosensitivity,[4],not observed
same,Recurrence or metastasis of cutaneous SCC after local excision,[4],no recurrence or metastasis was observed
CCCS(=O)(=O)Nc1ccc(F)c(C(=O)c2c[nH]c3ncc(-c4ccc(Cl)cc4)cc23)c1F [vemurafenib],Reduction in risk of death,"[5]; Phase III, first-line vs dacarbazine, V600E mutant metastatic melanoma",63%
same,Unconfirmed responses,"[5]; V600E BRAF-mutant metastatic melanoma, Phase I",81%
same,Confirmed response rate,"[5]; V600E-mutant BRAF metastatic melanoma, Phase III vs dacarbazine",48%
same,Photosensitivity,[5],commonly reported
same,Response rate,"[5]; ten of 336 patients carrying the V600K mutation, Phase III",40%
same,Inhibition in cell line with K601E mutation,[6],less inhibition
same,Penetration of the blood-brain barrier,[3],neither vemurafenib nor dabrafenib demonstrate penetration

# Reference: article PMC4109288 (Lancet, 2012)
